Series [1] deals with Mus musculus. The experiment in a line: Acute toxicity in ip dosed Swiss albino mouse inoculated with human HeLa cells assessed as mortality measured up to two weeks. The format is organism-based. Particulars: in vivo. An outline of the steps: (§1)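 Adult Swiss albino mice fasted 12 h, randomised into groups of 10. Single i.p. administration at graded doses, 1 ml/kg body weight; controls received vehicle alone. Food and water given immediately after dosing. Mortality followed for up to two weeks. LD50 taken as the dose giving 50% mortality.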

The subject of series [2] is Mus musculus. Kind of series: Acute toxicity in ip dosed Swiss albino mouse xenografted with human HepG2 cells assessed as mortality measured up to two weeks. The format is organism-based. Particulars: in vivo. An outline of the steps:
as §1
Background: In xenograft studies the graft and the host belong to different species.

The next series has as its system HepG2. The experiment in a line: Antitumor activity against human HepG2 cells xenografted in Swiss albino mouse assessed as increase in life span at 10 ug/kg, ip for 10 consecutive days relative to control. The series is classed as functional. The procedure, abridged:
(§2)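 Male Swiss albino mice (20 ± 2 g), acclimatised one week at 25–27 °C, 12 h light/dark. Ascites tumour established by i.p. inoculation of 1 × 10⁶ viable cells. Dosing began 24 h after inoculation, i.p. daily for 10 consecutive days. DMSO vehicle control group; cisplatine 2 mg/kg i.p. for 10 days as reference. Survival time recorded and % increase in life span derived; mean ± SE, n = 10 mice.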

In the next series the test system is HeLa. The experiment in a line: Antitumor activity against human HeLa cells xenografted in Swiss albino mouse assessed as increase in life span at 10 ug/kg, ip for 10 consecutive days relative to control. The format is functional. The procedure, abridged: as §2

20 molecules from ChEMBL document CHEMBL1154832, “Synthesis and antitumor activity of new dihydropyridine thioglycosides and their corresponding dehydrogenated forms” (Eur J Med Chem, 2010) can be followed below.

For `N#Cc1c(N)nc(S[C@@H]2O[C@H](O)[C@@H](O)[C@H](O)[C@H]2O)c(C#N)c1-c1ccc2ccccc2c1`, the results for the LD50 in the series with Mus musculus [1] and with Mus musculus [2] were 110 µg/kg and 130 µg/kg, respectively. The Activity with HepG2 stood at 58%; in the series on HeLa it was 51%.

Consider `N#CC1=C(N)NC(S[C@@H]2O[C@H](O)[C@@H](O)[C@H](O)[C@H]2O)=C(C#N)C1c1ccc2ccccc2c1` (stereo not given in full), for which the LD50 (as a rule, the dose expected to kill half of the subjects tested) amounted to 115 µg/kg with Mus musculus [1] and 110 µg/kg in the series on Mus musculus [2]. For the same molecule, the Activity in the series with HepG2 was found to be 50%; in the series on HeLa it was 39%.

On to `CC(=O)O[C@H]1O[C@@H](SC2=C(C#N)C(c3ccc([N+](=O)[O-])cc3)C(C#N)=C(N)N2)[C@H](OC(C)=O)[C@@H](OC(C)=O)[C@@H]1OC(=O)O` (stereo not given in full), for which the figures for the 50% lethal dose (LD50) in the series with Mus musculus [1] and in the series with Mus musculus [2] were 70 µg/kg and 85 µg/kg, respectively. Also, the figures for the Activity in the series on HepG2 and in the series on HeLa were 34% and 27%, respectively.

Turning to `CC(=O)O[C@H]1O[C@@H](SC2=C(C#N)C(c3ccc4ccccc4c3)C(C#N)=C(N)N2)[C@H](OC(C)=O)[C@@H](OC(C)=O)[C@H]1OC(=O)O` (stereo not given in full), the LD50 with Mus musculus [1] came to 70 µg/kg; with Mus musculus [2], 65 µg/kg. The Activity in the series on HepG2 is listed as 38%; in the series on HeLa, 31%.

For `COc1ccc(C2C(C#N)=C(N)NC(S[C@@H]3O[C@H](O)[C@@H](O)[C@H](O)[C@H]3O)=C2C#N)cc1` (stereo not given in full), the values for the LD50 in the series on Mus musculus [1] and in the series on Mus musculus [2] were 95 µg/kg and 110 µg/kg, respectively. Further, the Activity is listed as 69% with HepG2 and 55% in the series on HeLa.

On to `COc1ccc(-c2c(C#N)c(N)nc(S[C@@H]3O[C@H](O)[C@H](O)[C@H](O)[C@H]3O)c2C#N)cc1`, for which the LD50 with Mus musculus [1] is 130 µg/kg; in the series on Mus musculus [2] it was 115 µg/kg. In addition, the Activity in the series on HepG2 stood at 56%; with HeLa, 47%.

For the molecule `CC(=O)O[C@H]1O[C@@H](Sc2nc(N)c(C#N)c(-c3ccccc3)c2C#N)[C@H](OC(C)=O)[C@@H](OC(C)=O)[C@H]1OC(C)=O`, the values for the LD50 in the series with Mus musculus [1] and in the series with Mus musculus [2] were 60 µg/kg and 65 µg/kg, respectively. Also, the Activity in the series with HepG2 was 43%; in the series on HeLa, 38%.

`CC(=O)O[C@H]1O[C@@H](SC2=C(C#N)C(c3ccc(Br)cc3)C(C#N)=C(N)N2)[C@H](OC(C)=O)[C@@H](OC(C)=O)[C@@H]1OC(=O)O` (stereo not given in full): the LD50 in the series on Mus musculus [1] and in the series on Mus musculus [2] was 90 µg/kg in each case. Further, the Activity was found to be 31% with HepG2 and 29% in the series with HeLa.

On to `N#Cc1c(N)nc(S[C@@H]2O[C@H](O)[C@@H](O)[C@H](O)[C@H]2O)c(C#N)c1-c1ccc(Br)cc1`, for which the LD50 in the series on Mus musculus [1] was determined as 120 µg/kg; with Mus musculus [2], 105 µg/kg. Further, the Activity in the series on HepG2 is 60%; in the series on HeLa, 50%.

On to `COc1ccc(-c2c(C#N)c(N)nc(S[C@@H]3O[C@H](OC(C)=O)[C@H](OC(C)=O)[C@H](OC(C)=O)[C@H]3OC(C)=O)c2C#N)cc1`, for which the figures for the LD50 in the series on Mus musculus [1] and in the series on Mus musculus [2] were 70 µg/kg and 65 µg/kg, respectively. In addition, the Activity with HepG2 was found to be 48%; in the series on HeLa it was 47%.

In the case of `COc1ccc(C2C(C#N)=C(N)NC(S[C@@H]3O[C@H](OC(C)=O)[C@@H](OC(=O)O)[C@H](OC(C)=O)[C@H]3OC(C)=O)=C2C#N)cc1` (stereo not given in full), the LD50 was found to be 160 µg/kg in the series with Mus musculus [1] and 150 µg/kg in the series with Mus musculus [2]. Further, the Activity with HepG2 is 39%; in the series with HeLa, 25%.

For `COc1ccc(C2C(C#N)=C(N)NC(S[C@@H]3O[C@H](OC(C)=O)[C@H](OC(=O)O)[C@H](OC(C)=O)[C@H]3OC(C)=O)=C2C#N)cc1` (stereo not given in full), the LD50 in the series on Mus musculus [1] worked out at 65 µg/kg; in the series with Mus musculus [2], 60 µg/kg. Also, the Activity with HepG2 and in the series on HeLa was 30% in each case.

Take `CC(=O)O[C@H]1O[C@@H](Sc2nc(N)c(C#N)c(-c3ccc4ccccc4c3)c2C#N)[C@H](OC(C)=O)[C@@H](OC(C)=O)[C@H]1OC(C)=O`: the LD50 in the series with Mus musculus [1] was 135 µg/kg; in the series on Mus musculus [2], 125 µg/kg. Also, the Activity with HepG2 is recorded as 50%; in the series on HeLa it was 39%.

As for `CC(=O)O[C@H]1O[C@@H](Sc2nc(N)c(C#N)c(-c3ccc4ccccc4c3)c2C#N)[C@H](OC(C)=O)[C@@H](OC(C)=O)[C@@H]1OC(C)=O`, the LD50 in the series with Mus musculus [1] and with Mus musculus [2] was 60 µg/kg each time. The Activity in the series on HepG2 stood at 49%; in the series on HeLa it was 40%.

On to `N#Cc1c(N)nc(S[C@@H]2O[C@H](O)[C@H](O)[C@H](O)[C@H]2O)c(C#N)c1-c1ccc2ccccc2c1`, for which the LD50 in the series with Mus musculus [1] amounted to 125 µg/kg; in the series with Mus musculus [2] it was 145 µg/kg. The figures for the Activity with HepG2 and in the series with HeLa were 57% and 53%, respectively.

With `CC(=O)O[C@H]1O[C@@H](SC2=C(C#N)C(c3ccccc3)C(C#N)=C(N)N2)[C@H](OC(C)=O)[C@@H](OC(C)=O)[C@@H]1OC(=O)O` (stereo not given in full), the LD50 in the series on Mus musculus [1] was determined as 75 µg/kg; with Mus musculus [2], 80 µg/kg. For the same molecule, the Activity in the series with HepG2 was 29%; with HeLa, 30%.

Turning to `CC(=O)O[C@H]1O[C@@H](SC2=C(C#N)C(c3ccccc3)C(C#N)=C(N)N2)[C@H](OC(C)=O)[C@@H](OC(C)=O)[C@H]1OC(=O)O` (stereo not given in full), the results for the LD50 in the series on Mus musculus [1] and in the series on Mus musculus [2] were 60 µg/kg and 70 µg/kg, respectively. In addition, the Activity in the series on HepG2 worked out at 34%; in the series with HeLa, 30%.

In the case of `CC(=O)O[C@H]1O[C@@H](Sc2nc(N)c(C#N)c(-c3ccc(Br)cc3)c2C#N)[C@H](OC(C)=O)[C@@H](OC(C)=O)[C@@H]1OC(C)=O`, the LD50 in the series with Mus musculus [1] came out at 75 µg/kg; with Mus musculus [2] it was 65 µg/kg. Also, the Activity in the series on HepG2 amounted to 48%; with HeLa it was 46%.

In the case of `COc1ccc(C2C(C#N)=C(N)NC(S[C@@H]3O[C@H](O)[C@H](O)[C@H](O)[C@H]3O)=C2C#N)cc1` (stereo not given in full), the LD50 in the series on Mus musculus [1] worked out at 80 µg/kg; in the series with Mus musculus [2], 60 µg/kg. Moreover, the Activity with HepG2 worked out at 63%; with HeLa, 44%.

Take `N#CC1=C(N)NC(S[C@@H]2O[C@H](O)[C@H](O)[C@H](O)[C@H]2O)=C(C#N)C1c1ccc2ccccc2c1` (stereo not given in full): the LD50 with Mus musculus [1] stood at 120 µg/kg; with Mus musculus [2] it was 130 µg/kg. The Activity in the series with HepG2 is reported as 60%; in the series on HeLa it was 45%.
